Results as given in ChEMBL document CHEMBL4270592, “8-Aryl-6-chloro-3-nitro-2-(phenylsulfonylmethyl)imidazo[1,2-a]pyridines as potent antitrypanosomatid molecules bioactivated by type 1 nitroreductases” (Eur J Med Chem, 2018).

Columns and labels:
[1] = system: Trypanosoma brucei brucei; test: Antitrypanosomal activity against trypomastigote stage of Trypanosoma brucei brucei AnTat 1.9 assessed as decrease in parasite viability after 69 hrs by Alamar blue assay; assay type: functional, organism-based; conditions: AnTat 1.9, 69 h
Method in brief: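 AnTat 1.9 in MEM with Earle's salts plus 0.5 mM mercaptoethanol, 1.5 mM L-cysteine, 0.05 mM bathocuproine sulfate and 20% heat-inactivated horse serum, 37 °C, 5% CO2. Seeded 2000 parasites/100 µL with compounds in DMSO, in duplicate, 69 h, then Alamar Blue for 5 h.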

[2] = Selectivity index, ratio of CC50 for human HepG2 cells to IC50 for axenic amastigote stage of Leishmania infantum; assay type: toxicity; conditions: read-out: Ratio CC50/IC50
[3] = Selectivity index, ratio of CC50 for human HepG2 cells to IC50 for trypomastigote stage of Trypanosoma brucei brucei AnTat 1.9; assay type: toxicity; conditions: read-out: Ratio CC50/IC50
[4] = system: Leishmania infantum; test: Antileishmanial activity against axenic amastigote stage of Leishmania infantum assessed as inhibition of parasite metabolic activity after 48 hrs by luciferase reporter gene based luminescence assay; assay type: functional, organism-based
Method in brief: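 L. infantum promastigotes in log phase switched to RPMI 1640 pH 5.4 for 24 h at 24 °C, then 24 h at 37 °C to give axenic amastigotes. Seeded at 2.106 parasites/mL with compounds in DMSO (final <0.5% v/v), in duplicate, 48 h at 37 °C. Wells checked for precipitate, luciferase luminescence read, IC50 by non-linear regression as mean.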

[5] = system: HepG2; test: Cytotoxicity against human HepG2 cells assessed as reduction in cell viability after 72 hrs by MTT assay; assay type: cell-based; conditions: hepg2, 72 h
Method in brief: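 HepG2 cells in RPMI with 10% FCS, L-glutamine and penicillin/streptomycin, 37 °C, 6% CO2. After 24 h, compounds in DMSO (final <0.5% v/v) added for 72 h, in duplicate. Precipitate checked, MTT (0.5 mg/mL) 2 h, formazan dissolved in DMSO, A570 with 630 nm reference. Viability as % of untreated control; CC50 from dose-response curve; doxorubicin positive control.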

[6] = system: THP-1; test: (§1) Cytotoxicity against human THP1 cells assessed as reduction in cell viability after 72 hrs by MTT assay; assay type: cell-based; conditions: thp-1, 72 h
Method in brief: (§2)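 THP1 cells in complete RPMI with PMA (final 50 ng/mL) at 10⁶ cells/mL, differentiated 48 h. Compounds in DMSO (final <0.5% v/v) then added for 72 h at 37 °C. MTT (0.5 mg/mL in FCS-free medium) 2 h, formazan dissolved in DMSO, A570 with 630 nm reference. Viability as % of untreated control; CC50 from dose-response curve; doxorubicin positive control.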

[7] = Substrate activity at recombinant type-1 nitroreductase in bloodstream form of Trypanosoma brucei brucei S427 assessed as inhibition of parasite growth after 72 hrs
Method in brief: (§3)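 Bloodstream-form T. brucei single marker S427 (T7RPOL TETR NEO) cultured at 37 °C in HMI9-T with 2.5 µg/mL G418. NTR1-overexpressing line kept in 2.5 µg/mL phleomycin and induced with 1 µg/mL tetracycline 48 h before the assay. Triplicate cultures seeded at 1×10^5 cells/mL with inhibitor; cell densities counted after 72 h to give EC50.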

[8] = system: Trypanosoma brucei brucei; test: […] activity against wild type bloodstream form of Trypanosoma brucei brucei S427 after 72 hrs; assay type: functional, organism-based; conditions: S427, 72 h; method in brief: as §3
[9] = Electrochemical behavior of the compound assessed as redox potential corrected toward normal hydrogen electrode by cyclic voltammetry; assay type: physicochemical
[10] = system: Trypanosoma brucei brucei; test: Selectivity ratio of IC50 for wild type bloodstream form of Trypanosoma brucei brucei S427 to substrate activity at recombinant type-1 nitroreductase in bloodstream form of Trypanosoma brucei brucei S427
Method in brief: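 Bloodstream-form single-marker S427 grown at 37 °C in HMI9-T with 2.5 µg/mL G418. The NTR1-overexpressing line was also given 2.5 µg/mL phleomycin and induced with 1 µg/mL tetracycline 48 h before assay. Triplicate cultures seeded at 1×10^5 cells/mL with inhibitor; cell densities determined after 72 h to give EC50 for wild-type and NTR1 lines.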

[11] = system: Leishmania donovani; test: Antileishmanial activity against promastigote stage of Leishmania donovani MHOM/IN/00/DEVI assessed as inhibition of parasite metabolic activity after 72 hrs by MTT assay; assay type: functional, organism-based
Method in brief: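 MHOM/IN/00/DEVI log-phase promastigotes in Schneider's medium with 20% FCS, 2 mM L-glutamine and antibiotics. Seeded at 10⁶ parasites/mL with compounds in DMSO (final <0.5% v/v), in duplicate, 72 h at 27 °C. MTT added for 4 h, stopped with 50% isopropanol–10% SDS, A570 read. IC50 by nonlinear regression, mean of three independent experiments.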

[12] = as §1; assay type: cell-based, THP-1; conditions: THP1 cells; method in brief: as §2
[13] = system: Leishmania donovani; test: Antileishmanial activity against wild type promastigote stage of Leishmania donovani MHOM/SD/62/1S-CL2D LdBOB after 72 hrs by resazurin dye based assay; assay type: functional, organism-based
Method in brief: (§4)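 Clonal L. donovani LdBOB promastigotes grown at 26 °C in modified M199. NTR1 and NTR2 overexpressers kept in nourseothricin 100 µg/mL. Triplicate 10 mL cultures seeded at 5×10^4 parasites/mL with drug for 72 h. Aliquots received 50 µM resazurin, read by fluorescence (ex 528/em 590 nm) after 4 h. Background-corrected 2-parameter fit gave EC50; at least two repeats, mean ± SD.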

[14] = Selectivity index, ratio of CC50 for human HepG2 cells to IC50 for promastigote stage of Leishmania donovani MHOM/IN/00/DEVI; assay type: toxicity; conditions: read-out: Ratio CC50/IC50
[15] = system: Leishmania donovani; test: Antileishmanial activity against intramacrophage amastigote stage of Leishmania donovani infected in human THP1 cells after 120 hrs by Giemsa staining based microscopy; assay type: functional, organism-based; conditions: THP-1, 120 h
Method in brief: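 THP-1 cells differentiated with PMA (final 50 ng/mL) for 48 h at 37 °C, 6% CO2. Infected 10:1 with L. donovani promastigotes acidified 24 h at 27 °C in Schneider 20% FCS pH 5.4. After 24 h, compounds added in duplicate (DMSO <0.5% v/v) for 120 h.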

[16] = Substrate activity at recombinant nitroreductase 2 in promastigote stage of Leishmania donovani MHOM/SD/62/1S-CL2D LdBOB assessed as inhibition of parasite growth after 72 hrs by resazurin dye based assay; method in brief: as §4
[17] = Substrate activity at recombinant type-1 nitroreductase in promastigote stage of Leishmania donovani MHOM/SD/62/1S-CL2D LdBOB assessed as inhibition of parasite growth after 72 hrs by resazurin dye based assay; method in brief: as §4
[18] = Selectivity index, ratio of CC50 for human HepG2 cells to IC50 for intramacrophage amastigote stage of Leishmania donovani infected in human THP1 cells; assay type: toxicity, cell-based; conditions: read-out: Ratio CC50/IC50

SMILES | IC50 [1] [nM] | selectivity ratio [2] | selectivity ratio [3] | IC50 [4] [nM] | CC50 [5] [nM] | further results
O=[N+]([O-])c1c(CS(=O)(=O)c2ccccc2)nc2c(-c3ccccc3C(F)(F)F)cc(Cl)cn12 | 70 | 14.2 | 324 | 1600 | 22700 | 
CCCCCCCCCCCCCCCCOP(=O)([O-])OCC[N+](C)(C)C [MILTEFOSINE] |  |  |  |  |  | CC50 [6]: > 40000 nM
CC1CS(=O)(=O)CCN1/N=C/c1ccc([N+](=O)[O-])o1 (stereo not given) [NIFURTIMOX] |  |  |  |  |  | IC50 [7]: 600 nM; IC50 [8]: 1870 nM
O=[N+]([O-])c1c(CS(=O)(=O)c2ccccc2)nc2c(-c3cccc(F)c3)cc(Cl)cn12 | 200 | > 7.4 | > 62.5 | 1700 | > 12500 | 
O=[N+]([O-])c1c(CS(=O)(=O)c2ccccc2)nc2c(-c3ccc(Cl)cc3)cc(Cl)cn12 |  |  |  |  | > 3900 | 
O=[N+]([O-])c1c(CS(=O)(=O)c2ccccc2)nc2c(-c3ccccc3F)cc(Cl)cn12 |  |  |  |  | > 3900 | 
O=[N+]([O-])c1c(CS(=O)(=O)c2ccccc2)nc2c(-c3cccc(C(F)(F)F)c3)cc(Cl)cn12 | 40 | > 11.4 | > 312 | 1100 | > 12500 | Activity [9]: -0.67 V; Ratio IC50 [10]: 2; IC50 [8]: 90 nM
COc1ccc(-c2cc(Cl)cn3c([N+](=O)[O-])c(CS(=O)(=O)c4ccccc4)nc23)cc1 |  |  |  |  | > 3900 | 
O=[N+]([O-])c1c(CS(=O)(=O)c2ccccc2)nc2c(-c3ccc(C(F)(F)F)cc3)cc(Cl)cn12 |  |  |  |  | > 3900 | 
C[C@@H]1[C@H](O)[C@@H](C)/C=C/C=C/C=C/C=C/C=C/C=C/C=C/[C@H](O[C@@H]2O[C@H](C)[C@@H](O)[C@H](N)[C@@H]2O)C[C@@H]2O[C@](O)(C[C@@H](O)C[C@@H](O)[C@H](O)CC[C@@H](O)C[C@@H](O)CC(=O)O[C@H]1C)C[C@H](O)[C@H]2C(=O)O [AMPHOTERICIN B] |  |  |  |  |  | IC50 [11]: 70 nM; CC50 at 72 h [12]: > 62500 nM
O=[N+]([O-])c1c(CS(=O)(=O)c2ccccc2)nc2c(-c3ccco3)cc(Cl)cn12 |  |  |  |  | > 3900 | 
O=[N+]([O-])c1c(CS(=O)(=O)c2ccccc2)nc2c(-c3ccc(CO)cc3)cc(Cl)cn12 | 90 | 8.7 | 146 | 1500 | 13100 | 
O=[N+]([O-])c1c(CS(=O)(=O)c2ccccc2)nc2c(-c3ccc(O)cc3)cc(Cl)cn12 | 410 | > 4.2 | > 30.5 | 3000 | > 12500 | 
N#Cc1ccc(-c2cc(Cl)cn3c([N+](=O)[O-])c(CS(=O)(=O)c4ccccc4)nc23)cc1 |  |  |  |  | > 3900 | 
O=[N+]([O-])c1c(CS(=O)(=O)c2ccccc2)nc2c(-c3ccccc3CO)cc(Cl)cn12 | 160 | < 8.8 | 550 | > 10000 | 88000 | IC50 [7]: 190 nM; Activity [9]: -0.7 V; Ratio IC50 [10]: 2; IC50 [8]: 390 nM
O=[N+]([O-])c1c(CS(=O)(=O)c2ccccc2)nc2c(Br)cc(Br)cn12 | 2900 | > 7.1 | > 10.7 | 4400 | > 31000 | IC50 [13]: 1900 nM; CC50 [6]: > 25000 nM; Activity [9]: -0.59 V; selectivity ratio [14]: > 17.2; IC50 [15]: 5500 nM; IC50 [16]: 3000 nM; IC50 [17]: 70 nM; selectivity ratio [18]: > 5.6
COc1cccc2c1C(=O)c1c(O)c3c(c(O)c1C2=O)C[C@@](O)(C(=O)CO)C[C@@H]3O[C@H]1C[C@H](N)[C@H](O)[C@H](C)O1 [DOXORUBICIN] |  |  |  |  |  | CC50 [6]: 1400 nM
O=Cc1ccc(-c2cc(Cl)cn3c([N+](=O)[O-])c(CS(=O)(=O)c4ccccc4)nc23)cc1 | 80 | > 8.2 | > 390 | 3800 | > 31200 | 
O=[N+]([O-])c1c(CS(=O)(=O)c2ccccc2)nc2c(-c3cccnc3)cc(Cl)cn12 | 230 | > 15.7 | > 136 | 2000 | > 31300 | 
Cc1ccc(C(=O)Nc2ccc(S(=O)(=O)O)c3cc(S(=O)(=O)O)cc(S(=O)(=O)O)c23)cc1NC(=O)c1cccc(NC(=O)Nc2cccc(C(=O)Nc3cc(C(=O)Nc4ccc(S(=O)(=O)O)c5cc(S(=O)(=O)O)cc(S(=O)(=O)O)c45)ccc3C)c2)c1 [SURAMIN] |  |  |  |  | > 100000 | 
O=[N+]([O-])c1c(CS(=O)(=O)c2ccccc2)nc2c(-c3ccc(F)cc3)cc(Cl)cn12 | 310 | > 12 | > 50.3 | 1300 | > 15600 | 
O=[N+]([O-])c1c(CS(=O)(=O)c2ccccc2)nc2c(-c3ccccc3)cc(Cl)cn12 | 610 | > 10 | > 25.6 | 1600 | > 15600 | Activity [9]: -0.69 V
CCN(CC)c1ccc(-c2cc(Cl)cn3c([N+](=O)[O-])c(CS(=O)(=O)c4ccccc4)nc23)cc1 | 430 | > 6.2 | > 36.3 | 2500 | > 15600 | 
O=[N+]([O-])c1c(CS(=O)(=O)c2ccccc2)nc2c(Br)cc(Cl)cn12 |  |  |  |  |  | Activity [9]: -0.65 V
CSc1ccc(OCc2ncc([N+](=O)[O-])n2C)cc1 [FEXINIDAZOLE] | 600 | > 58.8 | > 333 |  | > 200000 | IC50 [11]: 1200 nM; CC50 at 72 h [12]: 3600 nM; Activity [9]: -0.83 V; selectivity ratio [14]: > 167; IC50 [15]: > 50000 nM; selectivity ratio [18]: > 50
O=[N+]([O-])c1c(CS(=O)(=O)c2ccccc2)nc2c(-c3ccc(F)cc3F)cc(Cl)cn12 |  |  |  |  | > 7800 | 
O=[N+]([O-])c1c(CS(=O)(=O)c2ccccc2)nc2c(-c3cccs3)cc(Cl)cn12 |  |  |  |  | > 3900 | 
NCCC[C@](N)(C(=O)O)C(F)F [EFLORNITHINE, (S)-] | 13300 |  | > 7.5 |  | > 100000 | 
